Data taken from ChEMBL document CHEMBL1926627, “Synthesis and evaluation of novel modified γ-lactam prostanoids as EP4 subtype-selective agonists” (Bioorg Med Chem, 2012).
pEC50, pKi: −log10 of the molar value.

Test system: not listed separately
Assay: Oral bioavailability in rat at 1 mg/kg
Type: ADME, organism-based
Conditions: in vivo

Row | SMILES | bioavailability [%]
1 | O=C(O)CCCSCCN1C(=O)OC[C@@H]1/C=C/[C@@H](O)Cc1cccc(C(F)(F)F)c1 | 6.7
2 | O=C(O)CCCSCCN1C(=O)SC[C@@H]1/C=C/[C@@H](O)Cc1ccccc1 | 3.5
3 | CCCc1cccc(C[C@H](O)/C=C/[C@H]2CSC(=O)N2CCSCCCC(=O)O)c1 | 6.3
4 | O=C(O)CCCSCCN1C(=O)SC[C@@H]1/C=C/[C@@H](O)Cc1cccc(C(F)(F)F)c1 | 5.5
5 | COCc1cccc(C[C@H](O)/C=C/[C@H]2CSC(=O)N2CCSCCCC(=O)O)c1 | 2

Test system: not listed separately
Assay: Volume of distribution at steady state in rat at 0.1 mg/kg, iv and 1 mg/kg, po
Type: ADME, organism-based
Conditions: in vivo, read-out: Vdss
How it was run: (§1)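 Rat pharmacokinetics measured after 1 mg/kg po and 0.1 mg/kg iv dosing.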

Row | SMILES | Vd [L/kg]
6 | O=C(O)CCCSCCN1C(=O)OC[C@@H]1/C=C/[C@@H](O)Cc1cccc(C(F)(F)F)c1 | 0.631
7 | O=C(O)CCCSCCN1C(=O)SC[C@@H]1/C=C/[C@@H](O)Cc1ccccc1 | 0.792
8 | CCCc1cccc(C[C@H](O)/C=C/[C@H]2CSC(=O)N2CCSCCCC(=O)O)c1 | 1.28
9 | O=C(O)CCCSCCN1C(=O)SC[C@@H]1/C=C/[C@@H](O)Cc1cccc(C(F)(F)F)c1 | 0.512
10 | COCc1cccc(C[C@H](O)/C=C/[C@H]2CSC(=O)N2CCSCCCC(=O)O)c1 | 0.325

Test system: not listed separately
Assay: Total clearance rat at 0.1 mg/kg, iv and 1 mg/kg, po
Type: ADME, organism-based
Conditions: in vivo
How it was run: as §1

Row | SMILES | clearance [mL/min/kg]
11 | O=C(O)CCCSCCN1C(=O)OC[C@@H]1/C=C/[C@@H](O)Cc1cccc(C(F)(F)F)c1 | 67
12 | O=C(O)CCCSCCN1C(=O)SC[C@@H]1/C=C/[C@@H](O)Cc1ccccc1 | 56
13 | CCCc1cccc(C[C@H](O)/C=C/[C@H]2CSC(=O)N2CCSCCCC(=O)O)c1 | 52
14 | O=C(O)CCCSCCN1C(=O)SC[C@@H]1/C=C/[C@@H](O)Cc1cccc(C(F)(F)F)c1 | 51
15 | COCc1cccc(C[C@H](O)/C=C/[C@H]2CSC(=O)N2CCSCCCC(=O)O)c1 | 47

Test system: not listed separately
Assay: AUC in rat at 0.1 mg/kg, iv and 1 mg/kg, po
Type: ADME, organism-based
Conditions: plasma
How it was run: as §1

Row | SMILES | AUC [ng·h/mL]
16 | O=C(O)CCCSCCN1C(=O)OC[C@@H]1/C=C/[C@@H](O)Cc1cccc(C(F)(F)F)c1 | 16.7
17 | O=C(O)CCCSCCN1C(=O)SC[C@@H]1/C=C/[C@@H](O)Cc1ccccc1 | 4
18 | CCCc1cccc(C[C@H](O)/C=C/[C@H]2CSC(=O)N2CCSCCCC(=O)O)c1 | 17.7
19 | O=C(O)CCCSCCN1C(=O)SC[C@@H]1/C=C/[C@@H](O)Cc1cccc(C(F)(F)F)c1 | 14.6
20 | COCc1cccc(C[C@H](O)/C=C/[C@H]2CSC(=O)N2CCSCCCC(=O)O)c1 | 6.1

Target: T1, Prostaglandin E2 receptor EP3 subtype (Mus musculus, UniProt P30557)
T1 sequence (P30557 whole entry): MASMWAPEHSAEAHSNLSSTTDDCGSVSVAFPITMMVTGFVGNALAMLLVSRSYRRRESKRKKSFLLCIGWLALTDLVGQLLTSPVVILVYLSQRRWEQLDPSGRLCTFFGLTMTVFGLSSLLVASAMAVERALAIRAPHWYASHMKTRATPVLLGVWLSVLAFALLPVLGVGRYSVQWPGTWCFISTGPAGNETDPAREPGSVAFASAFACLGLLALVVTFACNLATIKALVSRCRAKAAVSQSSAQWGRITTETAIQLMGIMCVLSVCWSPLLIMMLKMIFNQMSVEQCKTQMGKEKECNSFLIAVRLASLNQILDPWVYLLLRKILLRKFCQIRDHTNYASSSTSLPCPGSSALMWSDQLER
Assay: Displacement of [3H]-PGE2 from mouse EP3 receptor expressed in CHO cells after 60 mins by liquid scintillation counter
Type: cell-based
Conditions: not given
How it was run: (§2)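 Membranes from CHO cells stably expressing mouse EP1–4, incubated with 2.5 nM [³H]PGE₂ and test compound at various concentrations in 10 mM KH₂PO₄–KOH, 1 mM EDTA, 10 mM MgCl₂, 0.1 mM NaCl, pH 6.0. Incubated 25 °C, 60 min (EP1: 20 min). Filtration on GF/B, ice-cold buffer wash, scintillation counting. Nonspecific binding with excess unlabeled PGE₂. IC50 from regression curve; Ki = IC50/(1+[L]/Kd).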

Row | SMILES | pKi
21 | O=C(O)CCCSCCN1C(=O)OC[C@@H]1/C=C/[C@@H](O)Cc1cccc(C(F)(F)F)c1 | 5.80
22 | O=C(O)CCCSCCN1C(=O)SC[C@@H]1/C=C/[C@@H](O)Cc1ccccc1 | 7.41
23 | CCCc1cccc(C[C@H](O)/C=C/[C@H]2CSC(=O)N2CCSCCCC(=O)O)c1 | 5.92
24 | O=C(O)CCCSCCN1C(=O)SC[C@@H]1/C=C/[C@@H](O)Cc1cccc(C(F)(F)F)c1 | 6.55
25 | COCc1cccc(C[C@H](O)/C=C/[C@H]2CSC(=O)N2CCSCCCC(=O)O)c1 | < 5.00

Target: Prostaglandin E2 receptor EP2 subtype (Mus musculus, UniProt Q62053)
Sequence (Q62053 whole entry): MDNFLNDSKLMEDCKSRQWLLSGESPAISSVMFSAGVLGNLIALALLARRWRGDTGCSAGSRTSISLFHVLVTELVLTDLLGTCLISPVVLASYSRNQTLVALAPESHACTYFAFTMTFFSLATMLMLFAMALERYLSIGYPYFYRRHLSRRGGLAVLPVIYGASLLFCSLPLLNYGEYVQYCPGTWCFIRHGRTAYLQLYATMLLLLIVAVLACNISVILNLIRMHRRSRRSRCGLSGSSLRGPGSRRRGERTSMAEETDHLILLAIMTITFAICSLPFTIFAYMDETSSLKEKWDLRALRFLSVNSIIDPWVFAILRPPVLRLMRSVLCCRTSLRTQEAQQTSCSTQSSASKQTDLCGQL
Assay: Displacement of [3H]-PGE2 from mouse EP2 receptor expressed in CHO cells after 60 mins by liquid scintillation counter
Type: cell-based
Conditions: not given
How it was run: as §2

Row | SMILES | pKi
26 | O=C(O)CCCSCCN1C(=O)OC[C@@H]1/C=C/[C@@H](O)Cc1cccc(C(F)(F)F)c1 | < 5.00
27 | O=C(O)CCCSCCN1C(=O)SC[C@@H]1/C=C/[C@@H](O)Cc1ccccc1 | < 5.00
28 | CCCc1cccc(C[C@H](O)/C=C/[C@H]2CSC(=O)N2CCSCCCC(=O)O)c1 | < 5.00
29 | O=C(O)CCCSCCN1C(=O)SC[C@@H]1/C=C/[C@@H](O)Cc1cccc(C(F)(F)F)c1 | < 5.00
30 | COCc1cccc(C[C@H](O)/C=C/[C@H]2CSC(=O)N2CCSCCCC(=O)O)c1 | < 5.00

Target: T2, Prostaglandin E2 receptor EP1 subtype (Mus musculus, UniProt P35375)
T2 sequence (P35375 whole entry): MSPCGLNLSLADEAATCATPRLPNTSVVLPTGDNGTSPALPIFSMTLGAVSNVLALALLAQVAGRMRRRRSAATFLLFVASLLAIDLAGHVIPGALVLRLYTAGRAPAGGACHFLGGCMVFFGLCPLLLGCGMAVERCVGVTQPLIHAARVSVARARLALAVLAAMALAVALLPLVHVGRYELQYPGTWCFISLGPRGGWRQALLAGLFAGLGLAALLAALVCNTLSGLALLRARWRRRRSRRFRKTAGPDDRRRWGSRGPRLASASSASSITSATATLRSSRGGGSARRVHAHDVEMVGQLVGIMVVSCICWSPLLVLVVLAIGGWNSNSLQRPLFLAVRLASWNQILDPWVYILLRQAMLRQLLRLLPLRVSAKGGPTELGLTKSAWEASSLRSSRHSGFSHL
Assay: Displacement of [3H]-PGE2 from mouse EP1 receptor expressed in CHO cells after 20 mins by liquid scintillation counter
Type: cell-based
Conditions: not given
How it was run: as §2

Row | SMILES | pKi
31 | O=C(O)CCCSCCN1C(=O)OC[C@@H]1/C=C/[C@@H](O)Cc1cccc(C(F)(F)F)c1 | < 5.00
32 | O=C(O)CCCSCCN1C(=O)SC[C@@H]1/C=C/[C@@H](O)Cc1ccccc1 | < 5.00
33 | CCCc1cccc(C[C@H](O)/C=C/[C@H]2CSC(=O)N2CCSCCCC(=O)O)c1 | < 5.00
34 | O=C(O)CCCSCCN1C(=O)SC[C@@H]1/C=C/[C@@H](O)Cc1cccc(C(F)(F)F)c1 | < 5.00
35 | COCc1cccc(C[C@H](O)/C=C/[C@H]2CSC(=O)N2CCSCCCC(=O)O)c1 | < 5.00

Test system: not listed separately
Assay: Cmax in rat at 0.1 mg/kg, iv and 1 mg/kg, po
Type: ADME, organism-based
Conditions: in vivo
How it was run: as §1

Row | SMILES | Cmax [ng/mL]
36 | O=C(O)CCCSCCN1C(=O)OC[C@@H]1/C=C/[C@@H](O)Cc1cccc(C(F)(F)F)c1 | 3.8
37 | O=C(O)CCCSCCN1C(=O)SC[C@@H]1/C=C/[C@@H](O)Cc1ccccc1 | 2.7
38 | CCCc1cccc(C[C@H](O)/C=C/[C@H]2CSC(=O)N2CCSCCCC(=O)O)c1 | 11.4
39 | O=C(O)CCCSCCN1C(=O)SC[C@@H]1/C=C/[C@@H](O)Cc1cccc(C(F)(F)F)c1 | 5.3
40 | COCc1cccc(C[C@H](O)/C=C/[C@H]2CSC(=O)N2CCSCCCC(=O)O)c1 | 2.6

Target: Prostaglandin E2 receptor EP4 subtype (Mus musculus, UniProt P32240)
Sequence (P32240 whole entry): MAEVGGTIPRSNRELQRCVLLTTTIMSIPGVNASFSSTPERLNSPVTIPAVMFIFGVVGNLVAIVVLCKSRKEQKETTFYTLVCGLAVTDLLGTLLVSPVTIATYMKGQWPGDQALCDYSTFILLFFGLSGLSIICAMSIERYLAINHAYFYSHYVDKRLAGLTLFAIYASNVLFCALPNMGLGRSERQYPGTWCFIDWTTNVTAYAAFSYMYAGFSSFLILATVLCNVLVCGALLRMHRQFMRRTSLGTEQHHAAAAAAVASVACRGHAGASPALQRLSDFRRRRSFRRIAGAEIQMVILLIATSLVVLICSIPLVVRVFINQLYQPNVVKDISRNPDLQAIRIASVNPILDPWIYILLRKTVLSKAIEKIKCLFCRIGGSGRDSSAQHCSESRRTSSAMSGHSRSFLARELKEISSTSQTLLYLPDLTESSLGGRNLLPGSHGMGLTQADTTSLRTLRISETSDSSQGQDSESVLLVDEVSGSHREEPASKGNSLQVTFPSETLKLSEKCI
Assay: Displacement of [3H]-PGE2 from mouse EP4 receptor expressed in CHO cells after 60 mins by liquid scintillation counter
Type: cell-based
Conditions: not given
How it was run: as §2

Row | SMILES | pKi
41 | O=C(O)CCCSCCN1C(=O)OC[C@@H]1/C=C/[C@@H](O)Cc1cccc(C(F)(F)F)c1 | 8.70
42 | O=C(O)CCCSCCN1C(=O)SC[C@@H]1/C=C/[C@@H](O)Cc1ccccc1 | 9.19
43 | CCCc1cccc(C[C@H](O)/C=C/[C@H]2CSC(=O)N2CCSCCCC(=O)O)c1 | 9.01
44 | O=C(O)CCCSCCN1C(=O)SC[C@@H]1/C=C/[C@@H](O)Cc1cccc(C(F)(F)F)c1 | 9.01
45 | COCc1cccc(C[C@H](O)/C=C/[C@H]2CSC(=O)N2CCSCCCC(=O)O)c1 | 8.92

Target: Prostaglandin E2 receptor EP4 subtype (Rattus norvegicus, UniProt P43114)
Sequence (P43114 whole entry): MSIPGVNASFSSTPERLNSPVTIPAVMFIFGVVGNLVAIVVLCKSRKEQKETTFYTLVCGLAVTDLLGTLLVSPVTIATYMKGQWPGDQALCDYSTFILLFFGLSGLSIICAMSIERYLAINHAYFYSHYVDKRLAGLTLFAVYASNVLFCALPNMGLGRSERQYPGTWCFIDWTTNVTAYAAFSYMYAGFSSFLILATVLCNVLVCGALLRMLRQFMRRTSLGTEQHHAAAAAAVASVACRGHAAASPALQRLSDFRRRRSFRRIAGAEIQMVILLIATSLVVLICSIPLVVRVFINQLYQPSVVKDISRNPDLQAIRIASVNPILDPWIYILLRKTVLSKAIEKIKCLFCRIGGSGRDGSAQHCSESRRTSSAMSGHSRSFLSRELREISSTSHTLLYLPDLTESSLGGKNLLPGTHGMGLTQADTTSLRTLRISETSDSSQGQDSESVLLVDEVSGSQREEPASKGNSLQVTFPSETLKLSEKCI
Assay: Agonist activity at rat EP4 receptor expressed in CHO cells assessed as cAMP production after 10 mins by radioimmunoassay
Type: functional, cell-based
Conditions: not given
How it was run: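 CHO cells expressing rat EP4 seeded at 1×10^5 cells/well and grown 2 days. Washed with MEM, then 10 min at 37 °C in MEM with 2 µM diclofenac. Preincubated 10 min at 37 °C in assay medium with 1% BSA. Test compound added, 10 min at 37 °C. Stopped with ice-cold 10% trichloroacetic acid. cAMP measured by radioimmunoassay.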

Row | SMILES | pEC50
46 | O=C(O)CCCSCCN1C(=O)OC[C@@H]1/C=C/[C@@H](O)Cc1cccc(C(F)(F)F)c1 | 7.92
47 | O=C(O)CCCSCCN1C(=O)SC[C@@H]1/C=C/[C@@H](O)Cc1ccccc1 | 8.32
48 | CCCc1cccc(C[C@H](O)/C=C/[C@H]2CSC(=O)N2CCSCCCC(=O)O)c1 | 8.21
49 | O=C(O)CCCSCCN1C(=O)SC[C@@H]1/C=C/[C@@H](O)Cc1cccc(C(F)(F)F)c1 | 8.37
50 | COCc1cccc(C[C@H](O)/C=C/[C@H]2CSC(=O)N2CCSCCCC(=O)O)c1 | 8.62

Test system: Rattus norvegicus
Assay: Inhibition of LPS induced TNF-alpha production in po dosed Sprague-Dawley rat administered 30 mins before LPS challenge measured after 90 mins by ELISA
Type: functional
Conditions: not given
How it was run: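 Seven-week-old Sprague–Dawley rats dosed orally with compound in sterile saline containing 20% HP-β-CD. LPS (1 mg/mL in sterile saline) given iv at 10 µg/2 mL/kg 30 min later. Blood drawn by aortic puncture into heparinized syringes 90 min after LPS. Plasma taken after centrifugation at 4 °C and frozen. Result given as ED50.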

Row | SMILES | ED50 [mg/kg]
51 | O=C(O)CCCSCCN1C(=O)OC[C@@H]1/C=C/[C@@H](O)Cc1cccc(C(F)(F)F)c1 | 3
52 | O=C(O)CCCSCCN1C(=O)SC[C@@H]1/C=C/[C@@H](O)Cc1ccccc1 | 1
53 | CCCc1cccc(C[C@H](O)/C=C/[C@H]2CSC(=O)N2CCSCCCC(=O)O)c1 | 1
54 | O=C(O)CCCSCCN1C(=O)SC[C@@H]1/C=C/[C@@H](O)Cc1cccc(C(F)(F)F)c1 | 1
55 | COCc1cccc(C[C@H](O)/C=C/[C@H]2CSC(=O)N2CCSCCCC(=O)O)c1 | 1
